{"data": "Assay results from different studies", "note": "Each line is one published result; the experiments were not run side by side. pIC50: −log10 of the molar value."}
{"SMILES": "COC(=O)c1cc(-c2cccc(NC(=O)Nc3ccccc3)c2)on1", "target or system": "Mycolicibacterium fortuitum", "assay": "microbial growth, broth dilution", "system": "ATCC6841", "setting": "48 h", "measurement": "MIC", "result": "> 64 µg/mL"}
{"SMILES": "Nc1ccn(C[C@@H](CO)OCP(=O)(O)O)c(=O)n1", "target or system": "Cowpox virus", "assay": "microbial growth", "measurement": "MIC50", "result": "22 µM"}
{"SMILES": "Nc1ccn(C[C@@H](CO)OCP(=O)(O)O)c(=O)n1", "target or system": "Cowpox virus", "assay": "viral replication", "measurement": "pIC50", "result": 4.52}
{"SMILES": "CO[C@H]1/C=C/O[C@@]2(C)Oc3c(C)c(O)c4c(O)c(c(/C=N/N5CCN(C)CC5)c(O)c4c3C2=O)NC(=O)/C(C)=C\\C=C\\[C@H](C)[C@H](O)[C@@H](C)[C@@H](O)[C@@H](C)[C@H](OC(C)=O)[C@@H]1C", "target or system": "Mycobacterium marinum", "assay": "microbial growth", "system": "ATCC927", "measurement": "MIC", "result": "< 0.2 µg/mL"}
{"SMILES": "CC(C(=O)NCc1ccccc1)c1cccc(C(OC(=O)NCc2ccccc2)c2ccccc2)c1 (stereo not drawn)", "target or system": "CCRF-CEM", "assay": "cell growth or viability", "setting": "72 h", "measurement": "pIC50", "result": 5.57}
{"SMILES": "Nc1nc2c(ncn2COCCO)c(=O)[nH]1", "target or system": "Cowpox virus", "assay": "microbial growth", "measurement": "MIC50", "result": "250 µM"}
{"SMILES": "COC(=O)c1cc(-c2cccc(NC(=O)Nc3ccccc3F)c2)on1", "target or system": "Mycolicibacterium fortuitum", "assay": "microbial growth, broth dilution", "system": "ATCC6841", "setting": "48 h", "measurement": "MIC", "result": "> 64 µg/mL"}
{"SMILES": "CCOC(=O)c1c(CSc2ccccc2)n(C)c2cc(Br)c(O)c(CN(C)C)c12.Cl.O", "target or system": "Cowpox virus", "assay": "microbial growth", "measurement": "MIC50", "result": "> 20 µg/mL"}
{"SMILES": "Cc1ccc(-c2nc3ccc(C)cn3c2CC(=O)N(C)C)cc1", "target or system": "Mycobacterium marinum", "assay": "microbial growth", "setting": "5 days", "measurement": "MIC", "result": "> 50 µM"}
{"SMILES": "N#Cc1ccc(NC(=S)NN=Cc2ccc(O)cc2)cc1", "target or system": "CCRF-CEM", "assay": "cell growth or viability", "setting": "72 h", "measurement": "IC50", "result": "107 µg/mL"}
{"SMILES": "COC(=O)c1cc(-c2cccc(NC(=O)Nc3ccc(C(F)(F)F)cc3)c2)on1", "target or system": "Mycolicibacterium fortuitum", "assay": "microbial growth, broth dilution", "system": "ATCC6841", "setting": "48 h", "measurement": "MIC", "result": "> 64 µg/mL"}
{"SMILES": "COc1ccc(C=NNC(=S)Nc2ccc(C#N)cc2)cc1", "target or system": "CCRF-CEM", "assay": "cell growth or viability", "setting": "72 h", "measurement": "IC50", "result": "> 200 µg/mL"}
{"SMILES": "CCOC(=O)c1nnn(-c2cccc(NC(=O)Nc3ccc(Cl)c(Cl)c3)c2)c1C", "target or system": "Mycolicibacterium fortuitum", "assay": "microbial growth, broth dilution", "system": "ATCC6841", "setting": "48 h", "measurement": "MIC", "result": "> 64 µg/mL"}
{"SMILES": "Cc1ccnc2c1NC(=O)c1cccnc1N2C1CC1", "target or system": "Human immunodeficiency virus 1", "assay": "viral replication, inhibitor", "system": "human PBMC", "setting": "clinical isolate", "measurement": "IC90", "result": "0.227 µM"}
{"SMILES": "COC(=O)c1cc(-c2cccc(NC(=O)Nc3cc(Cl)ccc3Cl)c2)on1", "target or system": "Mycolicibacterium fortuitum", "assay": "microbial growth, broth dilution", "system": "ATCC6841", "setting": "48 h", "measurement": "MIC", "result": "> 64 µg/mL"}
{"SMILES": "COc1cc(C(=O)c2cc3c(-c4ccccc4)c(O)ccc3o2)cc(OC)c1OC", "target or system": "CCRF-CEM", "assay": "cell growth or viability", "setting": "72 h", "measurement": "pIC50", "result": "< 4.30"}
{"SMILES": "COC(=O)c1cc(-c2cccc(NC(=S)Nc3ccc([N+](=O)[O-])cc3)c2)on1", "target or system": "Mycolicibacterium fortuitum", "assay": "microbial growth, broth dilution", "system": "ATCC6841", "setting": "48 h", "measurement": "MIC", "result": "> 64 µg/mL"}
{"SMILES": "CC(C(=O)N1CCCC1)c1cccc(C(OC(=O)N2CCCC2)c2ccccc2)c1 (stereo not drawn)", "target or system": "CCRF-CEM", "assay": "cell growth or viability", "setting": "72 h", "measurement": "pIC50", "result": 4.38}
